Screening results: PubChem BioAssay, Sanford-Burnham Center for Chemical Genomics
Shown are actives, neighbours in structure and some others; about 2.4% of the full set was active somewhere.
NadD inh = inhibitors of Staphylococcus aureus NadD; hit rate 0.78% among 360,000; inhibition, % at 20 µM; purified NadD enzyme, colorimetric absorbance read-out; in the data active means inhibition above about 26%
Scp1 inh = blocks human Scp-1 phosphatase activity | Q9GZU7 | Recombinant Scp1, phosphopeptide, malachite green phosphate absorbance | inhibition, % at 20 µM | hit rate 0.88% among 340,000;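 active means inhibition above about 50% at 20 µM, limit read from the data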;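 further: plate controls were DMSO wells with enzyme for no effect and wells lacking enzyme for full effect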
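Incubation: 45 min enzyme reaction at room temperature / System: truncated SCP-1 phosphatase (76-261aa) / Reagent: Phospho 17-mer peptide substrate / Buffer or medium: Acidic Tris acetate buffer with magnesium and detergent / Signal: absorbance at 630 nm / Doses: one concentration, 20 µM, with 1.0% DMSO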
STEP inh = blocks human striatal-enriched tyrosine phosphatase; hit rate 0.25% among 360,000; inhibition, % at 20 µM; P54829; recombinant STEP, OMFP fluorogenic substrate, fluorescence;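 active means inhibition at 20 µM, scaled per plate between control wells, above about 37%, limit read from the data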;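 further: 0% = DMSO with enzyme and substrate and 100% = substrate only without enzyme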
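Assay system: isolated STEP enzyme. Buffer or medium: pH 6.0 Bis-Tris with DTT and Tween 20. Also added: fluorogenic phosphatase substrate OMFP at 25 µM final. Dosing: 20 µM, 1% DMSO. Timing: 20 min reaction, room temperature, in the dark. Measured by: fluorescence intensity, excitation 480 nm, emission 540 nm. Evaluation: normalized % inhibition.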
DNMT1 inh = inhibitors of human DNMT1; P26358; DNMT1 molecular beacon, Hinp1I cleavage, fluorescence; inhibition (reported as % activation of signal), % at 10 µM; hit rate 0.83% among 360,000; AID 588458; in the data active means inhibition above about 50%
Target sequence (P26358 504-1616 limits assumed): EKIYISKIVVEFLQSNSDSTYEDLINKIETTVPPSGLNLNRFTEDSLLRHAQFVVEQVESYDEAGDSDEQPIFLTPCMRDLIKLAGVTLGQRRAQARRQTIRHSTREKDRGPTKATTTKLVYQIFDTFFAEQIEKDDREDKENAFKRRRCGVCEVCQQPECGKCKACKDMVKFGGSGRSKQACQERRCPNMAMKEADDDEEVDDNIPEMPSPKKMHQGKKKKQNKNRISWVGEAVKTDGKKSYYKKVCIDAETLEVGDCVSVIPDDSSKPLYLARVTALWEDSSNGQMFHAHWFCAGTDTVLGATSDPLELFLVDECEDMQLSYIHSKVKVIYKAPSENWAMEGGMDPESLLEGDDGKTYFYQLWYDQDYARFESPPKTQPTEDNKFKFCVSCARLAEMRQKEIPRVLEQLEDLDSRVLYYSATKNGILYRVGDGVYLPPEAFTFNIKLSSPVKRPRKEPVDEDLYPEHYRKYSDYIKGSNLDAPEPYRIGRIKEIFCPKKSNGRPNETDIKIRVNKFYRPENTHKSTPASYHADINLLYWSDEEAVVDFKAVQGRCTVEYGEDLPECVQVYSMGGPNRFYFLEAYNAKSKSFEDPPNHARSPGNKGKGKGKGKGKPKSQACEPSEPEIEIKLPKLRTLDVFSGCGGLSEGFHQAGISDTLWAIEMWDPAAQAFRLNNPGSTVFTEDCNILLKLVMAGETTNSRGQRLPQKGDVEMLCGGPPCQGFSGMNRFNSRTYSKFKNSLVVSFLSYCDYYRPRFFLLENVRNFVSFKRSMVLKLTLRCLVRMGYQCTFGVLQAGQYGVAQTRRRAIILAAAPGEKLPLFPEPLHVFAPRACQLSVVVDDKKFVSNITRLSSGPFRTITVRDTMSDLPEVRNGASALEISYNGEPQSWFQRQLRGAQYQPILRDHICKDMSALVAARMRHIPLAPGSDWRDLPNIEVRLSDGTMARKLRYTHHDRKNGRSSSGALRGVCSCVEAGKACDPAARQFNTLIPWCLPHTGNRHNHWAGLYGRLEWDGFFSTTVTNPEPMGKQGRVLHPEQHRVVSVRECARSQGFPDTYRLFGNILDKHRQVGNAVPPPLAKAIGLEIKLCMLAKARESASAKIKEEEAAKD
LMPTP block = LMPTP (human) inhibition | P24666 | recombinant LMPTP-A, OMFP fluorogenic substrate, fluorescence intensity | inhibition, % at 20 µM | hit rate 0.22% among 360,000;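 active means compounds that cut the enzyme signal by at least half of the control window in the single-dose screen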;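 further: plate controls were DMSO wells with enzyme plus substrate for no effect and substrate without enzyme for full effect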
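material = LMPTP-A | quantity = 0.625 nM enzyme | reagent = OMFP substrate, 400 µM final | buffer or medium = Bis-Tris pH 6.0, DTT, detergent | detection = endpoint fluorescence intensity from OMFP dephosphorylation | dosing = single 20 µM dose | read-out basis = % inhibition relative to no-enzyme and uninhibited control wells | control set = no-enzyme and uninhibited controls | timing = 50 min at room temperature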
SUMO1 PPI mod = SUMO1-SIM interaction modulation; P63165; SUMO1 binding to a labelled peptide, TR-FRET, 1 h; inhibition, % at 20 µM; hit rate 0.33% among 360,000; in the data active means inhibition above about 37%
Beacon interf DR = beacon fluorescence artifact, dose response counter-screen | 200 tested, under 10 active | AID 602382 | shares compounds with DNMT1 inh | IC50, µM | molecular beacon fluorescence, spectral interference counter-screen
DNMT1 inh conf = DNMT1 inhibition confirmation, single concentration | hit rate 8% among 2,300 | shares compounds with DNMT1 inh | inhibition, % at 10 µM | DNMT1 molecular beacon HinP1I cleavage, fluorescence;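 active means average inhibition of at least 30% in the single-concentration confirmation test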
DNMT1 interf = counter-screen for DNMT1 inhibitors: spectral interference; shares compounds with DNMT1 inh; DNMT1 molecular beacon spectral interference counterscreen, fluorescence 485/520; activation (fluorescence interference), % at 10 µM; hit rate 1% among 2,300; AID 602387;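 active means activation of at least 30% at 10 µM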;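 further: DNMT1 catalytic domain with a HinP1I cleavage step and a FAM/dabcyl DNA beacon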
STEP conf = STEP (human) phosphatase inhibition, single concentration confirmation | shares compounds with STEP inh | inhibition, % at 20 µM | AID 623866 | recombinant STEP, OMFP fluorogenic substrate, fluorescence | hit rate 32% among 520;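 further: 0% = enzyme with substrate plus DMSO and 100% = substrate without enzyme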
NadD inh conf = NadD (S. aureus) inhibition, single concentration confirmation; shares compounds with NadD inh; purified S. aureus NadD, colorimetric enzyme assay; inhibition, % at 20 µM; hit rate 13% among 2,000; in the data active means inhibition mostly above about 42%, no sharp cut-off; inactive means mostly below about 42%
An asterisk follows results filed as active; nt = no result shown. Unless noted, how the calls were made is not given here.

SMILES	NadD inh	Scp1 inh	STEP inh	DNMT1 inh	LMPTP block	SUMO1 PPI mod	DNMT1 inh conf	DNMT1 interf	NadD inh conf	others
CC1(C)CC(=O)C(C=NCC2CCN(C(=O)Cc3ccccc3)CC2)=C(O)C1	35.9*	3.6	47.5*	75.5*	15.1	69.9*	3.6	1.8	3.9	STEP conf=0.3
O=C(CSc1nnnn1-c1ccccc1)Nc1ccccc1	-3.8	-2.0	-1.7	1.1	-0.4	1.5	nt	nt	nt
Cc1ccc2nc(NC(=O)c3ccc(S(=O)(=O)N4CCCc5ccccc54)cc3)sc2c1	17.1	-6.3	121.1*	95.2*	1.0	0.9	2.5	4.0	nt	STEP conf=-4.7
O=C(Nc1ccc(N2CCN(C(=O)c3ccccc3F)CC2)cc1)c1ncn[nH]1	-0.2	-2.7	-0.2	2.6	-1.6	6.8	nt	nt	nt
OCC[C@@H]1C[C@H](O)[C@@H](O)[C@@]2(OCCc3cc(Cl)ccc32)O1	-4.5	nt	-1.4	3.6	-1.9	-5.8	nt	nt	nt
O=C(CSc1nc(-c2ccc(F)cc2)nc2c1Cc1ccccc1O2)Nc1cccc(C(=O)O)c1	10.3	89.2*	97.1*	99.1*	87.6*	108.1*	6.4	-14.5	nt	STEP conf=13.3*
COc1cccc(/C=N/Nc2ncnc3c2[nH]c2ccc(C)cc23)c1OC	14.4	20.3	77.2*	60.2*	26.1	89.8*	0.8	-2.8	nt	STEP conf=3.8
N#Cc1c(NC(=O)CSc2nnc(-c3ccco3)n2-c2ccccc2)sc2c1CCC2	40.8*	3.8	-0.9	67.1*	8.2	28.9	0.2	2.5	19.3
C/C(CC(C)C)=N\NS(=O)(=O)c1ccc(C)c([N+](=O)[O-])c1	-0.5	1.3	90.1*	85.8*	-1.0	-6.3	1.0	10.0	nt	STEP conf=-3.6
Cc1cc(/C=N/NC(=O)c2ccncc2)c(C)n1-c1ccccc1	3.7	-2.7	-0.7	0.6	0.3	-4.0	nt	nt	nt
Cc1ccc(S(=O)(=O)N2C[C@H]3C(=O)C[C@@H](c4ccc(Cl)cc4)N(S(=O)(=O)c4ccccc4C)[C@H]3C[C@H]2c2ccc(Cl)cc2)cc1	21.0	nt	-4.1	-3.9	1.1	25.7	nt	nt	nt
O=S(=O)(Nc1c(S(=O)(=O)c2ccccc2)c2nc3ccccc3nc2n1C1CCCCC1)c1ccccc1	31.8*	4.0	0.4	66.8*	19.8	49.7*	46.5*	-6.9	48.5*	Beacon interf DR=>99
O=C(NC(=S)Nc1ccccc1Br)c1ccco1	-4.8	0.7	2.7	-0.9	0.4	0.7	nt	nt	nt
CCN(CC)CCNC(=O)c1ccc(NC(=O)c2cc(-c3ccco3)nc3ccccc23)cc1	3.8	15.3	0.7	19.9	4.7	-19.4	nt	nt	nt
Cc1nn(C(C)(C)C)c(NC(=O)c2ccccc2)c1C#N	-1.0	-4.2	-3.8	3.7	-1.6	0.4	nt	nt	nt
O=C(Nc1ccc2nc(-c3ccco3)c(-c3ccco3)nc2c1)N1CCN(c2ccccn2)CC1	48.8*	92.0*	5.4	93.0*	87.4*	45.8*	0.4	-1.5	49.0*
S=c1[nH]nc(-c2ccncc2)n1/N=C/c1cn(-c2ccccc2)nc1-c1ccc(Cl)cc1	45.3*	12.0	1.5	74.5*	1.6	-0.5	0.8	6.1	5.2
CON(C)C(=O)CC1(CN(Cc2ccccc2)C(=O)OC(C)(C)C)CCCCC1	-4.8	-6.5	2.8	4.8	2.1	6.5	nt	nt	nt
CCCCOc1ccc(-c2c(C(=O)Nc3ccccc3)c(C)[nH]c(=S)c2C#N)cc1	23.1	-8.0	-0.8	36.0	0.5	-1.2	nt	nt	nt
O=C(NC(=S)Nc1cc(S(=O)(=O)N2CCOCC2)ccc1N1CCOCC1)c1ccco1	-4.3	-2.3	-0.8	60.2*	0.1	-1.4	3.4	3.0	nt
C(=C\c1ccco1)/c1ccc2ccccc2n1	43.8*	-6.9	4.8	79.9*	57.0*	9.5	7.0	3.2	10.8
CCC(C)n1c(NC(=O)c2ccccc2)c(C#N)c2nc3ccccc3nc21 (stereo unspecified)	40.8*	-1.8	2.9	73.3*	16.1	43.0*	8.5	6.3	30.9
CCOc1ccc(NC(=O)c2cccc(-n3cccc3)c2)cc1S(=O)(=O)N1CCOCC1	32.2*	nt	8.0	102.0*	21.6	56.6*	80.7*	-2.9	30.4	Beacon interf DR=>99
CC(C)(C)c1ccc(C(=O)N2CCNC(=O)C2CC(=O)Nc2ccc(F)cc2)cc1 (stereo unspecified)	-5.3	2.4	-0.6	1.2	-0.7	-1.8	nt	nt	nt
O=C(COC(=O)c1cccc(Br)c1)NCC1CCCO1 (stereo unspecified)	-1.9	-5.0	-0.7	-1.1	-0.5	2.1	nt	nt	nt
SMILES	NadD inh	Scp1 inh	STEP inh	DNMT1 inh	LMPTP block	SUMO1 PPI mod	DNMT1 inh conf	DNMT1 interf	NadD inh conf	others
Cn1nnc(NCc2cc(Br)ccc2OCc2ccccc2F)n1	-1.1	-6.3	65.8*	76.9*	-1.3	0.8	-0.3	4.6	nt	STEP conf=23.6
Cc1cccc(N2CC(C(=O)Nc3nnc(SCC(=O)Nc4nccs4)s3)CC2=O)c1 (stereo unspecified)	62.3*	2.4	1.6	53.2*	1.6	2.4	-1.4	-0.3	6.7
O=C(COC(=O)/C=C/c1ccc(Br)o1)Nc1ccc2[nH]c(=O)[nH]c2c1	29.1*	nt	21.0	82.2*	47.2	104.0*	14.5	1.6	1.8
CCS(=O)(=O)N1CCC(N2CCC(C)CC2)CC1	-2.0	2.5	-1.6	-1.2	-3.6	0.4	nt	nt	nt
CCc1nnc(NC(=O)CSc2nc(-c3ccccc3)cc(-c3ccc(F)cc3)c2C#N)s1	43.9*	7.1	2.6	51.7*	1.9	-12.5	-0.1	0.8	3.6
Cc1ccccc1N(C(=O)Cc1ccsc1)C(C(=O)NC1CCCCC1)c1ccc(F)cc1 (stereo unspecified)	30.6*	-2.7	-2.8	59.2*	-0.4	1.5	1.2	0.9	-3.4
CCOc1ccc2nc(N3C(=O)/C(=C/c4ccc(Cl)cc4)NC3=S)sc2c1	48.7*	54.6*	4.3	94.2*	38.8	78.9*	15.9	-2.1	12.0
COCCn1c(C)cc(C2=NNC(=Nc3ccc(OC)cc3)SC2)c1C	27.7	-0.1	-0.6	-34.6	2.2	-1.0	nt	nt	nt
Cc1sc2ncnc(N[C@@H](CCC(=O)O)C(=O)O)c2c1C	1.2	1.0	-1.3	1.2	-3.0	3.9	nt	nt	nt
